The values below come from PubChem BioAssay AID588557 (Sanford-Burnham Center for Chemical Genomics, 2011).

As a reminder, the IC50 is the concentration that inhibits the measured activity by half.

Calls of active or inactive are those of the source.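 How the source made its calls: active means cytotoxic IC50, the dose that kills half the cells, at 20 µM or lower; inactive means the rest.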 Some results are limits rather than exact numbers.

The subject of this experiment is CHO-CHOP cells viability, ATPLite luminescence, 6 h. Description: cytotoxicity in CHO-CHOP reporter cells, SAR follow-up, cytotoxicity control for UPR apoptotic arm activator project, cell-based, 6 h exposure, ATPLite luminescence (AID 588557). In outline:
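Test system – CHO-CHOP reporter cells · Dosing – dose response, DMSO ≤1% final · Timing – 16–18 h pre-dosing growth, then 6 h exposure at 37 °C · Measured by – ATPLite 1-Step luminescence · Controls – tunicamycin 10 µg/mL positive, DMSO-only negative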
For orientation: Cellular ATP, detected with luciferase, serves as a proxy for viable cell number.
Regarding `O=C(Nc1nc2ccc(Cl)cc2s1)c1ccccn1`, the IC50 is 3.84 µM.

In the case of `O=C(Nc1nc2cccc(F)c2s1)c1ccccn1`, the IC50 is 7.07 µM.

Turning to `O=C(Nc1nc2cc(F)cc(F)c2s1)c1ccccn1`, the IC50 is 8.88 µM.

For `O=C(Nc1ccc(S(=O)(=O)N2CCNCC2)cc1)c1ccc([N+](=O)[O-])o1`, the IC50 is > 80 µM (inactive).

With `O=C(Nc1nc2ccc(F)c(F)c2s1)c1ccccn1`, the IC50 was 13.4 µM.

With `O=C(Nc1nc2cc(F)c(F)cc2s1)c1ccccn1`, the IC50 is 8.4 µM.

Regarding `O=C(Nc1nc2c(Cl)cc(Cl)cc2s1)c1ccccn1`, the IC50 was > 80 µM (inactive).

For `O=C(Nc1ccc(S(=O)(=O)C2CCCCC2)cc1)c1ccc([N+](=O)[O-])o1`, the IC50 is > 80 µM (inactive).

With `CC1CN(S(=O)(=O)c2ccc(NC(=O)c3ccc([N+](=O)[O-])o3)cc2)CC(C)O1` (stereo not given), the IC50 was > 80 µM (inactive).

On to `Cc1cc(C)c2nc(NC(=O)c3ccccn3)sc2c1`, for which the IC50 was 16.2 µM.

Turning to `O=C(Nc1nc2c(F)cc(F)cc2s1)c1ccccn1`, the IC50 is 9.57 µM.

Turning to `O=C(Nc1nc2cc(F)ccc2s1)c1ccccn1`, the IC50 is 2.7 µM.

For the compound `O=C(Nc1ccc(S(=O)(=O)N2CCCCC2)cc1)c1ccc([N+](=O)[O-])o1`, the IC50 was > 80 µM (inactive).

For `O=C(Nc1nc2c(F)c(F)ccc2s1)c1ccccn1`, the IC50 is 15.1 µM.

Turning to `O=C(Nc1nc2ccc(F)cc2s1)c1ccccn1`, the IC50 is 4.52 µM.

In the case of `O=C(Nc1ccc(S(=O)(=O)N2CCC3(CCCCC3)CC2)cc1)c1ccc([N+](=O)[O-])o1`, the IC50 is > 80 µM (inactive).

With `O=C(Nc1ccc(S(=O)(=O)N2CCC(Cl)CC2)cc1)c1ccc([N+](=O)[O-])o1`, the IC50 is > 80 µM (inactive).

Regarding `O=C(Nc1nc2c(F)cccc2s1)c1ccccn1`, the IC50 was 4.42 µM.

As to `O=C(Nc1ccc(S(=O)(=O)N2CCOCC2)cc1)c1ccc([N+](=O)[O-])s1`, the IC50 was > 80 µM (inactive).

As for `CC1(C)CCN(S(=O)(=O)c2ccc(NC(=O)c3ccc([N+](=O)[O-])o3)cc2)CC1`, the IC50 is > 80 µM (inactive).

For the compound `O=C(Nc1ccc(S(=O)(=O)N2CCC(F)CC2)cc1)c1ccc([N+](=O)[O-])o1`, the IC50 is > 80 µM (inactive).

For `O=C(Nc1nc2c(F)ccc(F)c2s1)c1ccccn1`, the IC50 is 23.6 µM (inactive).

Regarding `O=C(Nc1ccc(S(=O)(=O)N2CCCC2)cc1)c1ccc([N+](=O)[O-])o1`, the IC50 was 74.6 µM (inactive).

As for `CC(C)(C)C1CCN(S(=O)(=O)c2ccc(NC(=O)c3ccc([N+](=O)[O-])o3)cc2)CC1`, the IC50 was > 80 µM (inactive).

Consider `CC1CCN(S(=O)(=O)c2ccc(NC(=O)c3ccc([N+](=O)[O-])o3)cc2)CC1`, for which the IC50 is > 80 µM (inactive).

Consider `O=C(Nc1ccc(S(=O)(=O)N2CCOCC2)cc1)c1ccc([N+](=O)[O-])o1`, for which the IC50 is > 80 µM (inactive).

As for `O=C(Nc1ccc(S(=O)(=O)c2ccccc2)cc1)c1ccc([N+](=O)[O-])o1`, the IC50 is > 80 µM (inactive).

`O=C(Nc1nc2ccc(C(F)(F)F)cc2s1)c1ccccn1`: the IC50 is 4.63 µM.

Take `O=C(Nc1ccc(S(=O)(=O)C2CCOCC2)cc1)c1ccc([N+](=O)[O-])o1`: the IC50 is > 80 µM (inactive).

Consider `O=C(Nc1ccc(S(=O)(=O)N2CCC(O)CC2)cc1)c1ccc([N+](=O)[O-])o1`, for which the IC50 was > 80 µM (inactive).
